Assay results reported in ChEMBL document CHEMBL4371072, “Structure-Activity Relationship Studies and Plasmodium Life Cycle Profiling Identifies Pan-Active N-Aryl-3-trifluoromethyl Pyrido[1,2- a]benzimidazoles Which Are Efficacious in an in Vivo Mouse Model of Malaria” (J Med Chem, 2019).
Each block holds one molecule with its values, some of them ahead of it.

How the values were obtained:
[1] = system: Plasmodium falciparum; test: (§1) Antiplasmodial activity against chloroquine-sensitive asexual blood stage of Plasmodium falciparum NF54 infected in human RBC assessed as reduction in [3H]hypoxanthine incorporation preincubated for 48 hrs followed by [3H]hypoxanthine addition measured after 24 hrs by liquid scintillation counting method; format: functional, organism-based
Outline: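 Asexual blood-stage P. falciparum NF54 assay, run as a modified [3H]-hypoxanthine incorporation assay. Values are the mean of n ≥ 2 assays; determinations differing more than 3-fold were excluded. Chloroquine and artesunate served as controls.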

[2] = system: Hemozoin; test: Inhibition of beta hematin formation after 5 hrs by NP40 detergent-based assay
[3] = system: Plasmodium falciparum; test: as §1, with “chloroquine-resistant” for “chloroquine-sensitive”, “K1” for “NF54”; format: functional, organism-based
Outline: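 Asexual blood-stage P. falciparum K1 (multidrug resistant) screened by modified [3H]-hypoxanthine incorporation assay; IC50 as mean of n ≥ 2 assays, replicates differing above 3-fold excluded; chloroquine and artesunate controls.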

[4] = Resistance index, ratio of IC50 for chloroquine-resistant asexual blood stage of Plasmodium falciparum K1 infected in human RBC to IC50 for chloroquine-sensitive asexual blood stage of Plasmodium falciparum NF54 infected in human RBC; format: functional
[5] = system: Plasmodium falciparum; test: Antiplasmodial activity against chloroquine-sensitive final late stage of Plasmodium falciparum NF54-Mal8p1.16-GFP-Luc gametocytes after 24 hrs by BacTiter-Glo assay; format: functional, organism-based; conditions: NF54, 24 h
Outline: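 Late-stage PfNF54 gametocytes produced in vitro; gametocytocidal IC50 via luciferase reporter and ATP bioluminescence platforms; n=3 independent biological replicates in technical triplicates, ± S.E.M.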

[6] = system: CHO; test: Cytotoxicity against CHO cells after 48 hrs by MTT assay; format: cell-based; conditions: Cricetulus griseus
[7] = Selectivity index, ratio of IC50 for CHO cells to IC50 for chloroquine-sensitive asexual blood stage of Plasmodium falciparum NF54 infected in human RBC; format: toxicity; conditions: Chinese hamster, read-out: Ratio IC50
Outline: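 Selectivity index taken as the ratio of the CHO-cell IC50 to the P. falciparum NF54 IC50.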

[8] = Metabolic stability in Balb/c mouse liver microsomes assessed as parent compound remaining at 0.1 uM after 30 mins in presence of NADPH by LC-MS/MS analysis; conditions: liver microsomes
[9] = Metabolic stability in human liver microsomes assessed as parent compound remaining at 0.1 uM after 30 mins in presence of NADPH by LC-MS/MS analysis; conditions: liver microsomes
[10] = Half life in human liver microsomes at 0.1 uM in presence of NADPH by LC-MS/MS analysis; conditions: liver microsomes
[11] = Half life in Balb/c mouse liver microsomes at 0.1 uM in presence of NADPH by LC-MS/MS analysis; conditions: liver microsomes
[12] = system: Plasmodium berghei; test: Antimalarial activity against liver stage form of luciferase transfected Plasmodium berghei sporozoites infected in human HuH7 cells preincubated with host cells for 1 hr followed by plasmodial infection and measured after 48 hrs by bioluminescence method; format: functional, organism-based; conditions: Huh-7

IC50 [1]: 2400 nM
Compound: CC(C)c1ccc(CNc2cc(C(F)(F)F)c(C#N)c3nc4ccccc4n23)cc1

IC50 [1]: > 2820 nM
Compound: COc1ncnc(Nc2cc(C(F)(F)F)c(C#N)c3nc4ccccc4n23)c1OC

Compound: CS(=O)(=O)c1ccc(CNc2cc(C(F)(F)F)c(C#N)c3nc4cc(Cl)c(Cl)cc4n23)cc1
IC50 [2]: > 100000 nM
IC50 [1]: 5340 nM
IC50 [3]: 5610 nM
Ratio IC50 [4]: 1.05

IC50 [1]: 8740 nM
Compound: N#Cc1c(C(F)(F)F)cc(NCc2ccc(O)cc2)n2c1nc1ccccc12

IC50 [1]: 5520 nM
Compound: COC(=O)c1c(C(F)(F)F)cc(Nc2ccc(OC(F)(F)F)cc2)n2c1nc1ccccc12

IC50 [1]: > 2720 nM
Compound: N#Cc1c(C(F)(F)F)cc(NCc2ccncc2)n2c1nc1ccccc12

Compound: N#Cc1c(C(F)(F)F)cc(NCc2ccc(F)cc2)n2c1nc1cc(Cl)cc(Cl)c12
IC50 [5]: 740 nM
IC50 [6]: 1660 nM
IC50 [1]: 310 nM
IC50 [3]: 210 nM

IC50 [1]: 1490 nM
Compound: Cc1ccc(CNc2cc(C(F)(F)F)c(C#N)c3nc4ccccc4n23)cc1
selectivity ratio [7]: 17
IC50 [6]: 25000 nM

Compound: N#Cc1c(C(F)(F)F)cc(NS(=O)(=O)c2ccccn2)n2c1nc1cc(Cl)c(Cl)cc12
IC50 [2]: > 100000 nM
IC50 [1]: > 6000 nM

IC50 [1]: 1590 nM
Compound: COC(=O)c1ccc(Nc2cc(C(F)(F)F)c(C#N)c3nc4ccccc4n23)cc1

IC50 [1]: 2360 nM
Compound: N#Cc1ccc(Nc2cc(C(F)(F)F)c(C#N)c3nc4ccccc4n23)cc1

IC50 [1]: 10000 nM
Compound: N#Cc1c(C(F)(F)F)cc(N2CCNCC2)n2c1nc1ccccc12

IC50 [2]: > 100000 nM
IC50 [1]: > 2680 nM
Compound: CC(Nc1cc(C(F)(F)F)c(C#N)c2nc3ccccc3n12)c1ccc(S(C)(=O)=O)cc1 (stereo unspecified)

IC50 [1]: > 2720 nM
Compound: N#Cc1c(C(F)(F)F)cc(NCc2cccnc2)n2c1nc1ccccc12

Compound: N#Cc1c(C(F)(F)F)cc(NCc2ccc(F)cc2)n2c1nc1cc(Cl)c(Cl)cc12
remaining at 0.5 h, 0.1 µM [8]: 72%
remaining at 0.5 h, 0.1 µM [9]: 102%
IC50 [5]: 690 nM
selectivity ratio [7]: 30
IC50 [6]: 13000 nM
half-life at 0.1 µM [10]: > 2.5 h
IC50 [1]: 440 nM
IC50 [3]: 280 nM
half-life at 0.1 µM [11]: 1.05 h
Ratio IC50 [4]: 0.64

IC50 [1]: 2140 nM
Compound: Cc1ccc(Nc2cc(C(F)(F)F)c(C#N)c3nc4ccccc4n23)cc1

IC50 [1]: 1160 nM
Compound: CCCOc1ccc(Nc2cc(C(F)(F)F)c(C#N)c3nc4ccccc4n23)cc1

IC50 [1]: > 2720 nM
Compound: CN(Cc1ccccn1)c1cc(C(F)(F)F)c(C#N)c2nc3ccccc3n12

Compound: N#Cc1c(C(F)(F)F)cc(Nc2ccccc2OC(F)(F)F)n2c1nc1ccccc12
IC50 [1]: 870 nM
IC50 [3]: 620 nM
Ratio IC50 [4]: 0.71

IC50 [1]: > 10000 nM
Compound: CNC(=O)c1ccc(Nc2cc(C(F)(F)F)c(C#N)c3nc4ccccc4n23)cc1

IC50 [2]: 32000 nM
IC50 [1]: > 1970 nM
Compound: N#Cc1c(C(F)(F)F)cc(Nc2ccc(OC(F)(F)F)cc2)n2c1nc1cc(Cl)c(Cl)cc12

Compound: CN(C)c1ccc2nc3ccc(N(C)C)cc3[s+]c2c1 [METHYLENE BLUE ANHYDROUS]
IC50 [5]: 900 nM

Compound: N#Cc1c(C(F)(F)F)cc(NCc2ccc(F)cc2)n2c1nc1ccccc12
selectivity ratio [7]: 35
IC50 [12]: 890 nM
IC50 [6]: 45000 nM
IC50 [1]: 1270 nM
IC50 [3]: 890 nM
Ratio IC50 [4]: 0.7

Compound: N#Cc1c(C(F)(F)F)cc(NCc2ccccn2)n2c1nc1ccccc12
IC50 [2]: > 100000 nM
selectivity ratio [7]: > 234
IC50 [6]: > 272000 nM
IC50 [1]: 1160 nM
IC50 [3]: 1640 nM
Ratio IC50 [4]: 1.41

Compound: NC(=O)c1c(C(F)(F)F)cc(NCc2ccccn2)n2c1nc1ccccc12
IC50 [1]: > 10000 nM
IC50 [3]: > 10000 nM

IC50 [1]: 8110 nM
Compound: N#Cc1c(C(F)(F)F)cc(N2CCNCC2)n2c1nc1cc(Cl)c(Cl)cc12

IC50 [1]: > 2360 nM
Compound: CN(C)C(=O)c1ccc(Nc2cc(C(F)(F)F)c(C#N)c3nc4ccccc4n23)cc1

IC50 [1]: 1010 nM
Compound: CC(C)c1ccc(Nc2cc(C(F)(F)F)c(C#N)c3nc4ccccc4n23)cc1
